In ChEMBL document CHEMBL1138853, “Synthesis and antituberculosis activity of a novel series of optically active 6-nitro-2,3-dihydroimidazo[2,1-b]oxazoles” (2006) one finds MIC data, which are given here for 19 compounds.

SMILES strings stand for the structures. ≈ marks a conversion by molar mass, not a printed value.

For test [1], the system named is Mycobacterium tuberculosis. Nature of the test: Antituberculosis activity against rifampicin resistant Mycobacterium tuberculosis H37Rv. In kind it is functional. The gist of the method:
(§1)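 Agar dilution on 7H11 plates with drug-susceptible and drug-resistant M. tuberculosis H37Rv strains grown in Middlebrook 7H9 broth. Frozen stocks (-80 °C) diluted to about 10⁶ CFU/mL and spotted with a multipoint inoculator onto drug-containing plates. Drugs dissolved in DMSO and serially diluted 2-fold in DMSO. Read-out: MIC.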

For test [2], the system named is Mycobacterium tuberculosis. Kind of test: Antituberculosis activity against INH resistant Mycobacterium tuberculosis H37Rv. In kind it is functional. The gist of the method:
as §1

As for `C[C@]1(COc2ccc(N3CCC(Oc4ccccc4OC(F)(F)F)CC3)cc2)Cn2cc([N+](=O)[O-])nc2O1`, the values for the MIC in test [1] and in test [2] were 0.2 µg/mL (≈ 0.374 µM) and 0.39 µg/mL (≈ 0.73 µM), respectively.

As for `COc1ccc(OC2CCN(c3ccc(OC[C@@]4(C)Cn5cc([N+](=O)[O-])nc5O4)cc3)CC2)cc1`, the MIC in test [1] was 0.2 µg/mL (≈ 0.416 µM); in test [2], 0.39 µg/mL (≈ 0.812 µM).

With `C[C@]1(COc2ccc(N3CC[S+]([O-])CC3)cc2)Cn2cc([N+](=O)[O-])nc2O1`, the MIC in test [1] and in test [2] was 6.25 µg/mL (≈ 15.9 µM) throughout.

As to `C[C@]1(COc2ccc(N3CCSCC3)cc2)Cn2cc([N+](=O)[O-])nc2O1`, the results for the MIC in test [1] and in test [2] were 0.2 µg/mL (≈ 0.531 µM) and 0.39 µg/mL (≈ 1.04 µM), respectively.

`C[C@]1(COc2ccc(N3CCCCC3)cc2)Cn2cc([N+](=O)[O-])nc2O1`: the MIC in test [1] and in test [2] was 0.39 µg/mL (≈ 1.09 µM) each time.

Take `C[C@]1(COc2ccc(N3CCOCC3)cc2)Cn2cc([N+](=O)[O-])nc2O1`: the MIC in test [1] is 0.39 µg/mL (≈ 1.08 µM); in test [2] it was 0.78 µg/mL (≈ 2.16 µM).

As for `C[C@]1(COc2ccc(N3CCC(Oc4cccc(OC(F)(F)F)c4)CC3)cc2)Cn2cc([N+](=O)[O-])nc2O1`, the MIC in test [1] and in test [2] was 0.024 µg/mL (≈ 0.0449 µM) in each case.

As to `C[C@]1(COc2ccc(N3CCC(Oc4ccc(Cl)cc4)CC3)cc2)Cn2cc([N+](=O)[O-])nc2O1`, the figures for the MIC in test [1] and in test [2] were 0.024 µg/mL (≈ 0.0495 µM) and 0.05 µg/mL (≈ 0.103 µM), respectively.

For the compound `C[C@]1(COc2ccc(OC(F)(F)F)cc2)Cn2cc([N+](=O)[O-])nc2O1`, the MIC in test [1] came to 0.2 µg/mL (≈ 0.557 µM); in test [2], 0.39 µg/mL (≈ 1.09 µM).

Regarding `C[C@]1(COc2ccccc2)Cn2cc([N+](=O)[O-])nc2O1`, the minimal inhibitory concentration (MIC) in test [1] and in test [2] was 0.05 µg/mL (≈ 0.182 µM) throughout.

For the compound `COc1ccc(OC[C@@]2(C)Cn3cc([N+](=O)[O-])nc3O2)cc1`, the MIC in test [1] amounted to 0.05 µg/mL (≈ 0.164 µM); in test [2] it was 0.1 µg/mL (≈ 0.328 µM).

As for `C[C@]1(COc2ccc(C(F)(F)F)cc2)Cn2cc([N+](=O)[O-])nc2O1`, the MIC in test [1] was 0.1 µg/mL (≈ 0.291 µM); in test [2] it was 0.2 µg/mL (≈ 0.583 µM).

Consider `Cc1ccc(OC2CCN(c3ccc(OC[C@@]4(C)Cn5cc([N+](=O)[O-])nc5O4)cc3)CC2)cc1`, for which the MIC in test [1] and in test [2] was 0.39 µg/mL (≈ 0.84 µM) throughout.

For `Cc1ccc(OC[C@@]2(C)Cn3cc([N+](=O)[O-])nc3O2)cc1`, the MIC turned out to be 0.012 µg/mL (≈ 0.0415 µM) in test [1] and 0.024 µg/mL (≈ 0.083 µM) in test [2].

For `C[C@]1(COc2ccc(N3CCC(Oc4ccc(C(F)(F)F)cc4)CC3)cc2)Cn2cc([N+](=O)[O-])nc2O1`, the MIC in test [1] amounted to 0.006 µg/mL (≈ 0.0116 µM); in test [2] it was 0.012 µg/mL (≈ 0.0231 µM).

In the case of `C[C@]1(COc2ccc(N3CCC(Oc4ccc(OC(F)(F)F)cc4)CC3)cc2)Cn2cc([N+](=O)[O-])nc2O1` [DELAMANID], the MIC in test [1] and in test [2] was 0.006 µg/mL (≈ 0.0112 µM) in each case.

In the case of `C[C@]1(COc2ccc(N3CCC(Oc4ccc(F)cc4)CC3)cc2)Cn2cc([N+](=O)[O-])nc2O1`, the values for the MIC in test [1] and in test [2] were 0.2 µg/mL (≈ 0.427 µM) and 0.39 µg/mL (≈ 0.832 µM), respectively.

For `C[C@]1(COc2ccc(N3CCC(Oc4ccccc4)CC3)cc2)Cn2cc([N+](=O)[O-])nc2O1`, the MIC in test [1] was determined as 0.2 µg/mL (≈ 0.444 µM); in test [2], 0.39 µg/mL (≈ 0.866 µM).

For `C[C@]1(COc2ccc(Cl)cc2)Cn2cc([N+](=O)[O-])nc2O1`, the MIC in test [1] worked out at 0.006 µg/mL (≈ 0.0194 µM); in test [2] it was 0.012 µg/mL (≈ 0.0387 µM).

The MIC is the least concentration at which growth counts as inhibited.
